According to ChEMBL document CHEMBL1141374 (J Med Chem, 2007):

Legend:
SF-268 = experiment: Growth inhibition in SF268 cells; format: functional; conditions: Homo sapiens
UACC-257 = experiment: Growth inhibition in UACC257 cells; format: functional; conditions: Homo sapiens
SN12C = experiment: Growth inhibition in SN12C cells; format: functional; conditions: Homo sapiens
NCI-H23 = experiment: Growth inhibition in NCI-H23 cells; format: functional; conditions: Homo sapiens
SNB-75 = experiment: Growth inhibition in SNB75 cells; format: functional; conditions: Homo sapiens
NCI-H522 = experiment: Growth inhibition in NCI-H522 cells; format: functional; conditions: Homo sapiens
A498 = experiment: Growth inhibition in A498 cells; format: functional; conditions: Homo sapiens
RXF 393 = experiment: Growth inhibition in RXF393 cells; format: functional; conditions: Homo sapiens
HOP-62 = experiment: Growth inhibition in HOP62 cells; format: functional; conditions: Homo sapiens
CAKI-1 = experiment: Growth inhibition in CAK1-1 cells; format: functional; conditions: Homo sapiens
OVCAR-8 = experiment: Growth inhibition in OVCAR8 cells; format: functional; conditions: Homo sapiens
SF-539 = experiment: Growth inhibition in SF539 cells; format: functional; conditions: Homo sapiens
UO-31 = experiment: Growth inhibition in UO31 cells; format: functional; conditions: Homo sapiens
PC-3 = experiment: Growth inhibition in PC3 cells; format: functional; conditions: Homo sapiens
NCI-H460 = experiment: Growth inhibition in NCI-H460 cells; format: functional; conditions: Homo sapiens
NCI-H322M = experiment: Growth inhibition in NCI-H322M cells; format: functional; conditions: Homo sapiens
HeLa = experiment: Cytotoxicity against HeLa cell line; format: cell-based; conditions: Homo sapiens
Method in brief: (§1)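 Log-phase cells were diluted to 20 000–30 000 cells/mL, seeded, and left to attach overnight. They were then exposed to compounds at 10^–5–10^–12 M for 72 h at 37 °C in 5% CO2. Viable cells were measured by MTT, with absorbance read at 595 nm. Each compound ran in triplicate in at least three independent assays. IC50 came from nonlinear regression, and average values were reported.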

KM12 = experiment: Growth inhibition in KM12 cells; format: functional; conditions: Homo sapiens
IGROV-1 = experiment: Growth inhibition in IGROV1 cells; format: functional; conditions: Homo sapiens
SF-295 = experiment: Growth inhibition in SF295 cells; format: functional; conditions: Homo sapiens
EKVX = experiment: Growth inhibition in EKVX cells; format: functional; conditions: Homo sapiens
[1] = Growth inhibition in MDA-MB-231/ATCC cells; format: functional; conditions: Homo sapiens
M14 = experiment: Growth inhibition in M14 cells; format: functional; conditions: Homo sapiens
[2] = Growth inhibition in HCC15 cells; format: functional; conditions: Homo sapiens
Tubulin = experiment: Inhibition of tubulin polymerization; format: protein-complex assay, Homo sapiens
Method in brief: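 Kit-based assay run per the manufacturer's instructions. Tubulin (>99% pure, 3 mg/mL) in G-PEM buffer, in a prewarmed plate with compound at 0.03–30 μM. OD340 nm read every 60 s at 37 °C for 1 h.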

COLO 205 = experiment: Growth inhibition in COLO205 cells; format: functional; conditions: Homo sapiens
MCF7 = experiment: Growth inhibition in MCF7 cells; format: functional; conditions: Homo sapiens
786-0 = experiment: Growth inhibition in 786-0 cells; format: functional; conditions: Homo sapiens
HCT-116 = experiment: Cytotoxicity against HCT116 cell line; format: cell-based; conditions: Homo sapiens; method in brief: as §1
A549 = experiment: Growth inhibition in A549 cells; format: functional; conditions: Homo sapiens
HCC 2998 = experiment: Growth inhibition in HCC2998 cells; format: functional; conditions: Homo sapiens
SK-OV-3 = experiment: Growth inhibition in SKOV3 cells; format: functional; conditions: Homo sapiens
HOP-92 = experiment: Growth inhibition in HOP92 cells; format: functional; conditions: Homo sapiens
NCI/ADR-RES = experiment: Growth inhibition in NCI/ADR-RES cells; format: functional; conditions: Homo sapiens
MDA-MB-435 = experiment: Growth inhibition in MDA-MB-435 cells; format: functional; conditions: Homo sapiens
K562 = experiment: Growth inhibition in K562 cells; format: functional; conditions: Homo sapiens
CCRF-CEM = experiment: Growth inhibition in CCRF-CEM cells; format: functional; conditions: Homo sapiens
ZR-75-1 = experiment: Cytotoxicity against ZR-75-1 cell line; format: cell-based; conditions: Homo sapiens; method in brief: as §1
LOX IMVI = experiment: Growth inhibition in LOX IMVI cells; format: functional; conditions: Homo sapiens
UACC-62 = experiment: Growth inhibition in UACC62 cells; format: functional; conditions: Homo sapiens
HL-60 = experiment: Growth inhibition in HL60 cells; format: functional; conditions: Homo sapiens
[3] = Cytotoxicity against KB-3-1 cell line; format: cell-based; conditions: Homo sapiens; method in brief: as §1
HT-29 = experiment: Growth inhibition in HT29 cells; format: functional; conditions: Homo sapiens
BT-549 = experiment: Growth inhibition in BT549 cells; format: functional; conditions: Homo sapiens
OVCAR-3 = experiment: Growth inhibition in OVCAR-3 cells; format: functional; conditions: Homo sapiens
TK-10 = experiment: Growth inhibition in TK10 cells; format: functional; conditions: Homo sapiens
T47D = experiment: Growth inhibition in T47D cells; format: functional; conditions: Homo sapiens
NCI-H226 = experiment: Growth inhibition in NCI-H226 cells; format: functional; conditions: Homo sapiens
SW-620 = experiment: Growth inhibition in SW620 cells; format: functional; conditions: Homo sapiens
ACHN = experiment: Growth inhibition in ACHN cells; format: functional; conditions: Homo sapiens
SNB-19 = experiment: Growth inhibition in SNB19 cells; format: functional; conditions: Homo sapiens
[4] = Growth inhibition in HCC116 cells; format: functional; conditions: Homo sapiens
[5] = Growth inhibition in HS 578T cells; format: functional; conditions: Homo sapiens
OVCAR-5 = experiment: Growth inhibition in OVCAR5 cells; format: functional; conditions: Homo sapiens
[6] = Cytotoxicity against P-glycoprotein-overexpressing KB-V1 cell line; format: cell-based; conditions: Homo sapiens; method in brief: as §1
SK-MEL-5 = experiment: Growth inhibition in SK-MEL-5 cells; format: functional; conditions: Homo sapiens
OVCAR-4 = experiment: Growth inhibition in OVCAR4 cells; format: functional; conditions: Homo sapiens
DU-145 = experiment: Growth inhibition in DU145 cells; format: functional; conditions: Homo sapiens
U-251 = experiment: Growth inhibition in U251cells; format: functional; conditions: Homo sapiens
SK-MEL-28 = experiment: Growth inhibition in SK-MEL-28 cells; format: functional; conditions: Homo sapiens

COc1cc(-c2nncn2-c2ccc(N(C)C)cc2)cc(OC)c1OC
GI50 (SF-268): 34.7 nM
GI50 (UACC-257): 100000 nM
GI50 (SN12C): 724 nM
GI50 (NCI-H23): 6760 nM
GI50 (SNB-75): 107 nM
GI50 (NCI-H522): 57.5 nM
GI50 (A498): 490 nM
GI50 (RXF 393): 1620 nM
GI50 (HOP-62): 275 nM
GI50 (CAKI-1): 135 nM
GI50 (OVCAR-8): 2570 nM
GI50 (SF-539): 324 nM
GI50 (UO-31): 955 nM
GI50 (PC-3): 28.2 nM
GI50 (NCI-H460): 178 nM
GI50 (NCI-H322M): 2630 nM
IC50 (HeLa): 29.6 nM
GI50 (KM12): 26.3 nM
GI50 (IGROV-1): 95.5 nM
GI50 (SF-295): 37.1 nM
GI50 (EKVX): > 100000 nM
GI50 [1]: 1020 nM
GI50 (M14): 50.1 nM
GI50 [2]: 60.3 nM
IC50 (Tubulin): 4100 nM
GI50 (COLO 205): 87.1 nM
GI50 (MCF7): 275 nM
GI50 (786-0): 398 nM
IC50 (HCT-116): 91.5 nM
GI50 (A549): 398 nM
GI50 (HCC 2998): 85.1 nM
GI50 (SK-OV-3): 347 nM
GI50 (HOP-92): 389 nM
GI50 (NCI/ADR-RES): 129 nM
GI50 (MDA-MB-435): < 10 nM
GI50 (K562): 12.9 nM
GI50 (CCRF-CEM): 61.7 nM
IC50 (ZR-75-1): 308 nM
GI50 (LOX IMVI): 219 nM
GI50 (UACC-62): 95.5 nM
GI50 (HL-60): 105 nM
IC50 [3]: 119 nM
GI50 (HT-29): 30.9 nM
GI50 (BT-549): 25100 nM
GI50 (OVCAR-3): 34.7 nM
GI50 (TK-10): 1660 nM
GI50 (T47D): 47.9 nM
GI50 (NCI-H226): 100000 nM
GI50 (SW-620): 75.9 nM
GI50 (ACHN): 204 nM
GI50 (SNB-19): 204 nM
GI50 [4]: 60.3 nM
GI50 [5]: 417 nM
GI50 (OVCAR-5): 4270 nM
IC50 [6]: 323 nM
GI50 (SK-MEL-5): 69.2 nM
GI50 (OVCAR-4): 20900 nM
GI50 (DU-145): 1860 nM
GI50 (U-251): 151 nM

CC(=O)O[C@H]1C(=O)[C@@]2(C)[C@H]([C@H](OC(=O)c3ccccc3)[C@]3(O)C[C@H](OC(=O)[C@H](O)[C@@H](NC(=O)c4ccccc4)c4ccccc4)C(C)=C1C3(C)C)[C@]1(OC(C)=O)CO[C@@H]1C[C@@H]2O [PACLITAXEL]
IC50 (ZR-75-1): 308 nM
IC50 [3]: 23.3 nM
IC50 [6]: > 10000 nM

COc1cc(-c2nncn2-c2ccc3c(c2)CCN3C)cc(OC)c1OC
IC50 (HeLa): 4100 nM
IC50 (Tubulin): > 10000 nM
IC50 (HCT-116): 3290 nM

COc1ccc(/C=C\c2cc(OC)c(OC)c(OC)c2)cc1O [COMBRETASTATIN A4]
IC50 (HeLa): 0.3 nM
IC50 (HCT-116): 0.35 nM
IC50 (ZR-75-1): 0.24 nM
IC50 [3]: 0.78 nM
IC50 [6]: 0.64 nM

COc1cc2c(c(OC)c1OC)-c1ccc(OC)c(=O)cc1[C@@H](NC(C)=O)CC2 [COLCHICINE]
IC50 (HeLa): 1.84 nM
IC50 (HCT-116): 2.75 nM
IC50 (ZR-75-1): 522 nM
IC50 [3]: 3.99 nM
IC50 [6]: 620 nM

COc1cc(-n2cnnc2-c2ccc3c(ccn3C)c2)cc(OC)c1OC
IC50 (HeLa): 18 nM
IC50 (Tubulin): 5600 nM
IC50 (HCT-116): 24.3 nM
IC50 [3]: 15 nM
IC50 [6]: 32.1 nM

COc1ccc(-n2cnnc2-c2cc(OC)c(OC)c(OC)c2)cc1
GI50 (SF-268): 5890 nM
GI50 (UACC-257): 3980 nM
GI50 (SN12C): 4070 nM
GI50 (NCI-H23): 3160 nM
GI50 (SNB-75): 2340 nM
GI50 (A498): 3800 nM
GI50 (RXF 393): 1580 nM
GI50 (HOP-62): 2090 nM
GI50 (CAKI-1): 2570 nM
GI50 (OVCAR-8): 4790 nM
GI50 (SF-539): 4070 nM
GI50 (PC-3): 4900 nM
GI50 (NCI-H460): 3390 nM
GI50 (NCI-H322M): 5620 nM
GI50 (SK-MEL-28): 9550 nM
IC50 (HeLa): 290 nM
GI50 (KM12): 2140 nM
GI50 (SF-295): 1290 nM
GI50 (EKVX): 37200 nM
GI50 [1]: 3160 nM
GI50 (M14): 1950 nM
GI50 [2]: 1700 nM
GI50 (COLO 205): 3470 nM
GI50 (MCF7): 1700 nM
GI50 (786-0): 2510 nM
IC50 (HCT-116): 230 nM
GI50 (A549): 8320 nM
GI50 (HCC 2998): 295 nM
GI50 (SK-OV-3): 6460 nM
GI50 (HOP-92): > 100000 nM
GI50 (NCI/ADR-RES): 1780 nM
GI50 (MDA-MB-435): 234 nM
GI50 (K562): 631 nM
GI50 (CCRF-CEM): 1860 nM
IC50 (ZR-75-1): 522 nM
GI50 (LOX IMVI): 4370 nM
GI50 (UACC-62): 3240 nM
GI50 (HL-60): 4070 nM
IC50 [3]: 373 nM
GI50 (HT-29): 2140 nM
GI50 (BT-549): 9770 nM
GI50 (OVCAR-3): 1740 nM
GI50 (TK-10): 9770 nM
GI50 (NCI-H226): 5250 nM
GI50 (SW-620): 2750 nM
GI50 (ACHN): 4470 nM
GI50 (SNB-19): 5250 nM
GI50 [4]: 3020 nM
GI50 [5]: 2950 nM
GI50 (OVCAR-5): 3800 nM
IC50 [6]: 907 nM
GI50 (SK-MEL-5): 2400 nM
GI50 (OVCAR-4): 5500 nM
GI50 (DU-145): 2950 nM
GI50 (U-251): 4370 nM
